The record followed here is ChEMBL document CHEMBL4270522, “Halogenated trimethoprim derivatives as multidrug-resistant Staphylococcus aureus therapeutics” (Bioorg Med Chem, 2018).

In brackets after ≈: the same amount, converted by molar mass.

The test system of assay [1] is Staphylococcus aureus. Briefly: Potentiation of sulfamethoxazole-mediated antibacterial activity against methicillin-resistant Staphylococcus aureus USA300 assessed as sulfamethoxazole MIC after 20 hrs by CLSI microdilution assay (reference value: 100 microg/ml). It counts as functional. Conditions: USA300, 20 h. (In general: Broth dilution looks for growth in wells or tubes with falling amounts of substance.)

Assay [2] deals with Staphylococcus aureus. Nature of the assay: Synergistic antibacterial activity against methicillin-susceptible Staphylococcus aureus ATCC 29213 in presence of sulfamethoxazole after 20 hrs by broth microdilution-based checkerboard titration assay. It counts as functional.
Assay [3] concerns Staphylococcus aureus. Nature of the assay: Antibacterial activity against hospital-associated methicillin-resistant Staphylococcus aureus COL at 5 ug after 18 to 20 hrs by CLSI disk diffusion assay. It counts as functional. The note with it: read-out: DIZ. The procedure, abridged:
(§1)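 Disk diffusion on 4 mm Mueller-Hinton agar swabbed with about 10^8 CFU/mL suspension in PBS; 6 mm paper disk loaded with 5 µg compound in DMSO; 37 °C ambient air for 18–20 h; diameter of the complete inhibition zone measured in mm with callipers from the plate back; at least three independent experiments, mean with standard error; 6 mm means no inhibition.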

In assay [4] the test system is Staphylococcus aureus. Briefly: Bactericidal activity against methicillin-resistant Staphylococcus aureus USA300 preincubated for 20 hrs followed by agar plating and measured after 18 to 20 hrs. The assay is classed as functional. The procedure, abridged:
(§2)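 MBC taken from broth microdilution (final about 10^5 CFU/mL, Mueller-Hinton broth, 37 °C for 20 h). Clear wells (basal optical density) were spread on TSA plates and incubated at 37 °C for 18–20 h. The lowest concentration giving no colonies is reported. At least triplicate.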

For assay [5], the system named is Staphylococcus aureus. Briefly: Antibacterial activity against methicillin-susceptible Staphylococcus aureus ATCC 25923 at 5 ug after 18 to 20 hrs by CLSI disk diffusion assay. The note with it: read-out: DIZ. It counts as functional. In short, it runs like this:
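Mueller-Hinton agar, 4 mm deep, swabbed with PBS-diluted overnight TSB culture (~10^8 CFU/mL). Paper disk (6 mm) loaded with compound in DMSO, incubated 37 °C in ambient air. Complete inhibition zone diameter read from plate back with callipers; 6 mm means no inhibition. At least three independent experiments, mean with standard error.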

Assay [6] deals with Staphylococcus aureus. Briefly: Synergistic antibacterial activity against hospital-associated methicillin-resistant Staphylococcus aureus COL in presence of sulfamethoxazole after 20 hrs by broth microdilution-based checkerboard titration assay. It counts as functional.
In another assay the test system is A549. Nature of the assay: Cytotoxicity against human A549 cells after 24 to 48 hrs by fluorescence-based assay. It counts as cell-based. The procedure, abridged:
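A549 cells, ~10^4 per well in DMEM, given 2-fold serial dilutions of compound (DMSO stock diluted in DMEM). Incubated at 37 °C, 5% CO2. PrestoBlue added for 1 h, then fluorescence read at excitation 535 nm and emission 610 nm as a measure of viable cells.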

Assay [7] deals with Staphylococcus aureus. Nature of the assay: Synergistic antibacterial activity against hospital-associated methicillin-resistant Staphylococcus aureus COL assessed as fractional inhibitory concentration index in presence of sulfamethoxazole after 18 hrs by broth microdilution-based checkerboard titration assay. It counts as functional.
The subject of assay [8] is Staphylococcus aureus. Nature of the assay: Synergistic antibacterial activity against methicillin-resistant Staphylococcus aureus USA300 in presence of sulfamethoxazole after 20 hrs by broth microdilution-based checkerboard titration assay. The assay is classed as functional.
In assay [9] the test system is Staphylococcus aureus. Nature of the assay: Antibacterial activity against methicillin-susceptible Staphylococcus aureus ATCC 29213 after 20 hrs by CLSI microdilution assay. It counts as functional. The note with it: ATCC 29213, 20 h.
Assay [10] concerns Staphylococcus aureus. Briefly: Bactericidal activity against methicillin-susceptible Staphylococcus aureus ATCC 29213 preincubated for 20 hrs followed by agar plating and measured after 18 to 20 hrs. It counts as functional. The procedure, abridged:
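Broth microdilution per CLSI guideline. Compounds diluted 2-fold in MHB from 100 mM DMSO stocks. Inoculum ~10^5 CFU/mL final, from overnight TSB culture diluted in PBS. Plates incubated at 37 °C. Wells without growth by optical density spread on TSA and incubated at 37 °C. MBC is the lowest concentration giving no colonies. At least triplicate.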

Assay [11] has as its system Staphylococcus aureus. Briefly: Antibacterial activity against hospital-associated methicillin-resistant Staphylococcus aureus COL after 20 hrs by CLSI microdilution assay. The assay is classed as functional.
The test system of assay [12] is Staphylococcus aureus. Briefly: Potentiation of sulfamethoxazole-mediated antibacterial activity against methicillin-susceptible Staphylococcus aureus ATCC 29213 assessed as sulfamethoxazole MIC after 20 hrs by CLSI microdilution assay (reference value: 100 microg/ml). The assay is classed as functional. The note with it: ATCC 29213, 20 h.
For assay [13], the system named is Staphylococcus aureus. Nature of the assay: Antibacterial activity against methicillin-resistant Staphylococcus aureus USA300 at 5 ug after 18 to 20 hrs by CLSI disk diffusion assay. Conditions: read-out: DIZ. The assay is classed as functional. In short, it runs like this:
as §1
On the technique in general: Agar diffusion results depend on both activity and mobility in agar.

For assay [14], the system named is Staphylococcus aureus. Nature of the assay: Potentiation of sulfamethoxazole-mediated antibacterial activity against hospital-associated methicillin-resistant Staphylococcus aureus COL assessed as sulfamethoxazole MIC after 20 hrs by CLSI microdilution assay (reference value: 200 microg/ml). It counts as functional.
Assay [15] concerns Staphylococcus aureus. Nature of the assay: Synergistic antibacterial activity against methicillin-susceptible Staphylococcus aureus ATCC 29213 assessed as fractional inhibitory concentration index in presence of sulfamethoxazole after 18 hrs by broth microdilution-based checkerboard titration assay. The assay is classed as functional.
Assay [16] deals with Staphylococcus aureus. Briefly: Synergistic antibacterial activity against methicillin-resistant Staphylococcus aureus USA300 assessed as fractional inhibitory concentration index in presence of sulfamethoxazole after 18 hrs by broth microdilution-based checkerboard titration assay. It counts as functional.
In assay [17] the test system is Staphylococcus aureus. Briefly: Bactericidal activity against hospital-associated methicillin-resistant Staphylococcus aureus COL preincubated for 20 hrs followed by agar plating and measured after 18 to 20 hrs. The assay is classed as functional. In short, it runs like this: as §2
Assay [18] concerns Staphylococcus aureus. Briefly: Antibacterial activity against methicillin-resistant Staphylococcus aureus USA300 after 20 hrs by CLSI microdilution assay. It counts as functional. The note with it: USA300, 20 h.

Take `COc1cc(Cc2cnc(N)nc2N)cc(Cl)c1OC`: the MIC (in general, the least concentration at which growth counts as inhibited) in the assay on Staphylococcus aureus [1] came to 6.25 mg/L; with Staphylococcus aureus [9], 1.25 mg/L (≈ 4.24 µM); in the assay on Staphylococcus aureus [11], 5 mg/L (≈ 17 µM); with Staphylococcus aureus [12], 6.25 mg/L; in the assay with Staphylococcus aureus [14] it was 12.5 mg/L; in the assay on Staphylococcus aureus [18], 2.5 mg/L (≈ 8.48 µM). Also, the FIC in the assay with Staphylococcus aureus [2], in the assay with Staphylococcus aureus [6] and with Staphylococcus aureus [8] was 0.06 throughout. Also, the figures for the zone of inhibition at 5 µg/disc in the assay on Staphylococcus aureus [3], in the assay on Staphylococcus aureus [5] and with Staphylococcus aureus [13] were 6 mm, 15.1 mm and 18.1 mm, respectively. Moreover, the MBC (in general, the smallest concentration meeting the test's criterion for killing) in the assay on Staphylococcus aureus [4] is 2.5 mg/L (≈ 8.48 µM); with Staphylococcus aureus [10], 1.25 mg/L (≈ 4.24 µM); with Staphylococcus aureus [17] it was 10 mg/L (≈ 33.9 µM). In addition, half-maximal inhibition in the assay on A549 (IC50) was put at 467 µM. Besides, the “fractional inhibitory concentration index (FICI)” value in the assay with Staphylococcus aureus [7], in the assay on Staphylococcus aureus [15] and in the assay with Staphylococcus aureus [16] was 0.12 throughout.
Turning to `COc1cc(Cc2cnc(N)nc2N)cc(Br)c1OC`, the MIC with Staphylococcus aureus [1] stood at 6.25 mg/L; in the assay on Staphylococcus aureus [9], 1.25 mg/L (≈ 3.69 µM); against Staphylococcus aureus [11] it was 5 mg/L (≈ 14.7 µM); in the assay on Staphylococcus aureus [12], 6.25 mg/L; in the assay on Staphylococcus aureus [14], 12.5 mg/L; against Staphylococcus aureus [18] it was 1.25 mg/L (≈ 3.69 µM). Moreover, the FIC in the assay on Staphylococcus aureus [2], in the assay on Staphylococcus aureus [6] and in the assay on Staphylococcus aureus [8] was 0.06 each time. Also, the zone of inhibition at 5 µg/disc in the assay with Staphylococcus aureus [3] was 6 mm; with Staphylococcus aureus [5], 17.4 mm; with Staphylococcus aureus [13] it was 20.4 mm. For the same compound, the figures for the minimum bactericidal concentration (MBC) in the assay with Staphylococcus aureus [4], with Staphylococcus aureus [10] and in the assay with Staphylococcus aureus [17] were 1.25 mg/L (≈ 3.69 µM), 1.25 mg/L (≈ 3.69 µM) and 5 mg/L (≈ 14.7 µM), respectively. Moreover, in the assay with A549, the IC50 (as a rule, the concentration that gives 50% inhibition) stood at 321 µM. In addition, the “fractional inhibitory concentration index (FICI)” value with Staphylococcus aureus [7] came out at 0.12; with Staphylococcus aureus [15], 0.12; in the assay on Staphylococcus aureus [16], 0.18.
As for `COc1cc(Cc2cnc(N)nc2N)cc(I)c1OC`, the minimal inhibitory concentration (MIC) with Staphylococcus aureus [1] came out at 6.25 mg/L; against Staphylococcus aureus [9], 1.25 mg/L (≈ 3.24 µM); against Staphylococcus aureus [11], 2.5 mg/L (≈ 6.47 µM); with Staphylococcus aureus [12], 3.13 mg/L; with Staphylococcus aureus [14], 12.5 mg/L; against Staphylococcus aureus [18], 1.25 mg/L (≈ 3.24 µM). Further, the FIC in the assay with Staphylococcus aureus [2] turned out to be 0.03; with Staphylococcus aureus [6], 0.06; with Staphylococcus aureus [8], 0.06. In addition, the zone of inhibition at 5 µg/disc in the assay with Staphylococcus aureus [3] amounted to 6 mm; in the assay on Staphylococcus aureus [5] it was 21 mm; with Staphylococcus aureus [13], 22.8 mm. Further, the values for the MBC in the assay on Staphylococcus aureus [4], against Staphylococcus aureus [10] and in the assay on Staphylococcus aureus [17] were 1.25 mg/L (≈ 3.24 µM), 1.25 mg/L (≈ 3.24 µM) and 5 mg/L (≈ 12.9 µM), respectively. The IC50 in the assay on A549 amounted to 266 µM. For the same compound, the “fractional inhibitory concentration index (FICI)” value in the assay on Staphylococcus aureus [7] is reported as 0.12; in the assay with Staphylococcus aureus [15], 0.09; with Staphylococcus aureus [16], 0.12.
